Results reported in PubChem BioAssay AID488914 (Broad Institute, 2010).
Inconclusive results are not listed. Calls of active or inactive are those of the source.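 The calls were made as follows: active = compounds raising caspase signal whose fitted half-maximal concentration lies at or below their highest valid tested dose; inconclusive = flat curve at 30 to 70% activity, or unreliable fit; inactive = the rest.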

System: not listed separately
Assay: caspase activation in TSA-primed MEWO cells, dose response, A1 (Bcl2-A1) inhibitor project, cell-based, Trichostatin A priming, dry powder (AID 488914)
Conditions: MEWO cells TSA-primed, caspase-Glo luminescence, 3 h; at 135 µM (top of the series)
Outline: (§1)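 Test system: Human MEWO cells with A1 expression, Trichostatin A primed | Technique: Caspase-Glo luminescence, reagent diluted 1:1 in 50 mM HEPES | Medium: RPMI-1640 plus 10% FBS | Read-out: Caspase activity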

Structure (SMILES)	caspase activation
C=C1[C@@H](C)[C@H]2[C@H](Cc3ccccc3)NC(=O)[C@]23[C@H](OC(C)=O)/C=C/[C@](C)(O)C(=O)[C@@H](C)C/C=C/[C@H]3[C@@H]1O	5.7% (inactive)
COc1cc(/C=C(/C#N)c2nc3ccccc3[nH]2)ccc1OCC(=O)Nc1ccccc1C(C)C	2.25% (inactive)
Cc1cccc(CS(=O)(=O)c2ncc(Cl)c(C(=O)Nc3nnc(C(C)C)s3)n2)c1	-9.05% (inactive)
CCc1nnc(NC(=O)c2nc(S(=O)(=O)Cc3ccccc3)ncc2Cl)s1	-6.87% (inactive)
Cc1ccc(CS(=O)(=O)c2ncc(Cl)c(C(=O)Nc3nnc(C(C)C)s3)n2)cc1	-9.39% (inactive)
O=C(CCl)N=c1sccn1Cc1ccccc1Cl	3.57% (inactive)
Cn1c(=NC(=O)CCl)sc2ccccc21	-6.3% (inactive)
Nc1nc(F)nc2c1ncn2[C@@H]1O[C@H](CO)[C@@H](O)[C@H]1O	-2.16% (inactive)
CCSc1nnc(NC(=O)c2nc(S(=O)(=O)Cc3ccc(F)cc3)ncc2Cl)s1	-10.5% (inactive)

System: MEWO cells TSA-primed, caspase-Glo luminescence, 3 h
Assay: as above
Conditions: not given
Outline: as §1

Structure (SMILES)	AC50
O=C(Oc1cccc(/C=N/Nc2nc(Nc3ccccc3)nc(N3CCOCC3)n2)c1)c1ccco1	6.87 µM
COc1cccc(C(=O)C(C#N)=C(SC)SC)c1	0.92 µM
C=C1[C@@H](C)[C@H]2[C@H](Cc3ccccc3)NC(=O)[C@]23OC(=O)/C=C\[C@H](O)CCC[C@@H](C)C/C=C/[C@H]3[C@@H]1O	2.29 µM
CC(C)(C)n1nc(-c2ccc(Cl)cc2)c2c(N)ncnc21	> 135 µM (inactive)
CC(=O)N[C@H]1[C@H](O[C@H]2CC[C@@]3(C)C(CC[C@]4(C)C3CC=C3[C@@H]5CC(C)(C)CC[C@]5(C(=O)OC5OCC(O)C(O)C5O)C(O)C[C@]34C)C2(C)C)O[C@H](COC2OCC(O)C(OC3OCC(O)C(O)C3O)C2O)[C@@H](O[C@@H]2O[C@@H](C)[C@H](O)[C@@H](O)[C@H]2O[C@@H]2O[C@@H](C)[C@H](O)[C@@H](O)[C@H]2O)[C@@H]1O (stereo not given in full)	6.81 µM
CCOC(=O)CSC1=N/C(=C/c2ccc(-n3cncn3)cc2)C(=O)N1C(C)=O	4.12 µM
Cc1c(CCOC(=O)c2ccc(N3CCOCC3)c([N+](=O)[O-])c2)sc[n+]1CC#N	13.1 µM
Cc1cc(C(=O)CCl)c(C)n1CCc1ccc(Cl)cc1	77.8 µM
Cc1ccc(Sc2c([N+](=O)[O-])c(=O)n(C)c3ccccc23)cc1	16.8 µM
COc1ccc(N(C(=O)CCl)C(C(=O)NCCc2ccccc2)c2cccs2)cc1Cl (stereo not given)	10.6 µM
C/C1=C/C(=O)O[C@@H]2C[C@@H](CC[C@H](C)/C=C\CC1)O[C@@](O)(C1CSC(=O)N1)C2 (stereo not given in full)	0.632 µM
